# Measurements: ChEMBL document CHEMBL4396897, “Potent 5-Cyano-6-phenyl-pyrimidin-Based Derivatives Targeting DCN1-UBE2M Interaction” (J Med Chem, 2019)
# Activity calls are given as the source filed them. The calls are words filed in the database; no cut-off is given here.
# Tests used:
# [1] = test system: L02; assay: Antiproliferative activity against human L02 after 72 hrs by MTT assay; assay type: cell-based; conditions: l02, 72 h
# Summary of the method: (§1)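 MTT viability assay: cells seeded at 2~5×10^3 per well, exposed to serial dilutions of compound for 72h, then MTT (5 mg/mL in PBS) added for 4h at 37°C. Formazan dissolved in DMSO and read at 490nm. IC50 reported as mean ± SD of three independent experiments.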
# [2] = test system: ECa-109 cell line; assay: Antiproliferative activity against human EC109 after 72 hrs by MTT assay; assay type: functional, cell-based; summary of the method: as §1
# [3] = target: T1, DCN1-like protein 3 (Homo sapiens, UniProt Q8IWE4); assay: Binding affinity to N-terminal GST tagged recombinant DCN3 (unknown origin) (86 to 304 residues) expressed in Escherichia coli BL21(DE3) assessed as reduction in DCN1/FAM-labelled N-terminal acetylated UBE2M (1 to 21 residues) protein-protein interaction after 30 mins by HTRF assay
# T1 sequence (Q8IWE4 whole entry): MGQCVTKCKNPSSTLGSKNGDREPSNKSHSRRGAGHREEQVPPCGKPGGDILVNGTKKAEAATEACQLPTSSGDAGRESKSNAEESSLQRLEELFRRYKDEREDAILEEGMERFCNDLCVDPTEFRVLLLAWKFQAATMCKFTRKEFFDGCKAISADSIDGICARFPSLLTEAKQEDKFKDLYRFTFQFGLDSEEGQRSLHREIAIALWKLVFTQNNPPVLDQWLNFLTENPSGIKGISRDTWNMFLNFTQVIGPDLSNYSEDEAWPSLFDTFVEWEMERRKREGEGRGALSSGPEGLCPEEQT
# Summary of the method: (§2)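 HTRF competition: 5nM GST-tagged DCN (1-5) and 5nM AcUBE2M1-21-biotin peptide, with streptavidin-XL665 and anti-GST cryptate, in 100mM phosphate buffer pH 6.5 with 0.02% Tween-20. Cocktail pre-incubated 30min at room temperature, compound added, then 30min more. Excitation 320nm, emission 615/665nm. Ki from three independent repeats, mean ± SD.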
# [4] = test system: A549; assay: Induction of apoptosis in human A549 cells assessed as necrotic cells at 5 uM after 48 hrs by Annexin V-FITC/propidium iodide staining based flow cytometry (reference value: 0.88%); assay type: functional
# [5] = test system: NCI-H1975; assay: Effect on Cullin3 neddylation in human NCI-H1975 cells transfected with DCN1 siRNA3 by densitometric method; assay type: functional, cell-based
# Summary of the method: (§3)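 H1975 or PC9 cells seeded in 6-well plates for 16-24h, transfected with DCN1 siRNA#3 by lipofection, with or without compound, and collected three days later. Western blot for Cullin3, DCN1, NRF2, HO-1 and NQO1, with densitometry normalized to GAPDH. Three individual experiments, means ± SD.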
# [6] = test system: NCI-H1975; assay: Effect on NQO1 accumulation in human NCI-H1975 cells transfected with DCN1 siRNA3 by densitometric method; assay type: functional, cell-based; summary of the method: as §3
# [7] = target: T2, DCN1-like protein 5 (Homo sapiens, UniProt Q9BTE7); assay: Binding affinity to N-terminal GST tagged recombinant DCN5 (unknown origin) (47 to 237 residues) expressed in Escherichia coli BL21(DE3) assessed as reduction in DCN1/FAM-labelled N-terminal acetylated UBE2M (1 to 21 residues) protein-protein interaction after 30 mins by HTRF assay; summary of the method: as §2
# T2 sequence (Q9BTE7 whole entry): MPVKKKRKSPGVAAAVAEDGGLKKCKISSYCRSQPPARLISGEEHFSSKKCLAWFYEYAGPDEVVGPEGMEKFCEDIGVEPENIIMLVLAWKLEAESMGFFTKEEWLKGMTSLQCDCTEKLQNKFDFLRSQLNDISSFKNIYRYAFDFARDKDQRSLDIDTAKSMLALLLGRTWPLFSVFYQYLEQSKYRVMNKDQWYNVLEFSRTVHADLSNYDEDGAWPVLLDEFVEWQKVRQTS
# [8] = test system: TE-1; assay: Antiproliferative activity against human TE1 after 72 hrs by MTT assay; assay type: functional, cell-based; summary of the method: as §1
# [9] = test system: KYSE-140; assay: Antiproliferative activity against human KYSE-140 after 72 hrs by MTT assay; assay type: functional, cell-based; summary of the method: as §1
# [10] = test system: NCI-H1975; assay: Induction of apoptosis in human NCI-NCI-H1975 cells assessed as necrotic cells at 2.5 uM after 48 hrs by Annexin V-FITC/propidium iodide staining based flow cytometry (reference value: 0.94%); assay type: functional
# [11] = test system: NCI-H1975; assay: Induction of apoptosis in human NCI-NCI-H1975 cells assessed as early apoptotic cells at 5 uM after 48 hrs by Annexin V-FITC/propidium iodide staining based flow cytometry (reference value: 2.47%); assay type: functional
# [12] = Aqueous solubility of compound in pH 7.4 PBS sonicated for 30 mins followed by 24 hrs incubation under shaking condition by UV-Vis spectroscopy; assay type: physicochemical; conditions: buffer, pH 7.4, 24 h
# Summary of the method: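 Compound powder added to phosphate buffer (PBS, pH 7.4) until a suspension formed. Sonicated 30 min in a water bath, then shaken 24 h at room temperature to reach equilibrium. Centrifuged, supernatant filtered through a 0.45µm membrane, and filtrate measured by UV spectroscopy against a PBS control.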
# [13] = test system: PC-9; assay: Effect on HO-1 accumulation in human PC9 cells transfected with DCN1 siRNA3 by densitometric method; assay type: functional, cell-based; summary of the method: as §3
# [14] = test system: PC-9; assay: Induction of apoptosis in human PC9 cells assessed as early apoptotic cells at 10 uM after 48 hrs by Annexin V-FITC/propidium iodide staining based flow cytometry (reference value: 1.36%); assay type: functional
# Summary of the method: (§4)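 PC9 cells seeded in 6-well plates (1~2×10^6 cells/mL), incubated overnight, then exposed to 0, 2.5, 5 or 10µM compound for 48h. Harvested cells stained with Annexin-V-FITC/PI for 30 min and analysed by flow cytometry. Three individual experiments; means ± SD.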
# [15] = test system: A549; assay: Induction of apoptosis in human A549 cells after 48 hrs by Annexin V-FITC/propidium iodide staining based flow cytometry; assay type: functional, cell-based
# [16] = test system: A549; assay: Antiproliferative activity against human A549 by MTT assay; assay type: functional, cell-based; conditions: TDE = time-dependent effect
# [17] = test system: NCI-H1975; assay: Induction of apoptosis in human NCI-NCI-H1975 cells assessed as viable cells at 5 uM after 48 hrs by Annexin V-FITC/propidium iodide staining based flow cytometry (reference value: 96.1%); assay type: functional; conditions: NCI-H1975, 48 h, read-out: Activity
# [18] = test system: A549; assay: Induction of apoptosis in human A549 cells assessed as late apoptotic cells at 5 uM after 48 hrs by Annexin V-FITC/propidium iodide staining based flow cytometry (reference value: 2.61%); assay type: functional
# [19] = test system: A549; assay: Induction of apoptosis in human A549 cells assessed as viable cells at 10 uM after 48 hrs by Annexin V-FITC/propidium iodide staining based flow cytometry (reference value: 92.9%); assay type: functional; conditions: A549, 48 h, read-out: Activity
# [20] = test system: PC-3; assay: Antiproliferative activity against human PC3 after 72 hrs by MTT assay; assay type: functional, cell-based; conditions: PC-3, 72 h; summary of the method: as §1
# [21] = test system: SMMC-7721; assay: Antiproliferative activity against human SMMC7721 after 72 hrs by MTT assay; assay type: functional, cell-based; conditions: SMMC-7721, 72 h; summary of the method: as §1
# [22] = test system: PC-9; assay: Antiproliferative activity against human PC9 by MTT assay; assay type: functional, cell-based; summary of the method: as §1
# [23] = test system: PC-9; assay: Induction of apoptosis in human PC9 cells assessed as viable cells at 5 uM after 48 hrs by Annexin V-FITC/propidium iodide staining based flow cytometry (reference value: 95.7%); assay type: functional; conditions: PC-9, 48 h, read-out: Activity; summary of the method: as §4
structure (smiles),measurement,setting,value
C#CCSc1nc(Sc2nccs2)c(C#N)c(-c2ccc(C)cc2)n1,Activity,[1],Non-Toxic
same,Activity,[2],Active
same,Ki,[3],592 nM
same,Activity,[4],7.02%
same,Activity,[5],inactive
same,Activity,[6],inactive
same,Ki,[7],2140 nM
same,Activity,[8],Active
same,Activity,[9],Active
same,Activity,[10],1.35%
same,Activity,[11],28.4%
same,solubility,[12],Soluble
same,Activity,[13],inactive
same,Activity,[14],1.97%
same,Activity,[15],Dose-dependent effect
same,Activity,[16],Tde
same,viability at 5 µM,[17],37.7%
same,Activity,[18],31.6%
same,viability at 10 µM,[19],15.7%
same,IC50,[20],1620 nM
same,IC50,[21],2450 nM
same,IC50,[22],1110 nM
same,Activity,[22]; TDE = time-dependent effect,Tde
same,viability at 5 µM,[23],63.8%
